The text below walks through data of ChEMBL document CHEMBL1123192 (J Med Chem, 1986).

Assay [1] relates to Rattus norvegicus. The assay can be described thus: Maximal change in heart rate (HR) measured as pretreatment value at dose of 10 mg/kg in SHR. Format: functional. The gist of the method:
(§1)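 Spontaneously hypertensive rats; test agent dissolved or dispersed in 0.5% methylcellulose and given by gastric gavage at 5 mL/kg after a 1-h equilibration. Doses ranged from 1 to 100 mg/kg, with 4–8 animals per dose. MABP and HR were monitored for 4 h. Pretreatment values and maximal % change were recorded, and maximal changes were compared with vehicle by Dunnett's t test.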

For assay [2], the system named is Rattus norvegicus. The assay can be described thus: Maximal change in mean arterial blood pressure (MABP) measured as % change from pretreatment value at dose of 5 mg/kg in SHR. The format is functional. The gist of the method: as §1
For assay [3], the system named is Rattus norvegicus. The assay can be described thus: Maximal change in heart rate (HR) measured as % change from pretreatment value at dose of 10 mg/kg in SHR. Format: functional. The gist of the method: as §1
Assay [4] relates to Rattus norvegicus. The assay can be described thus: Maximal change in mean arterial blood pressure (MABP) measured as pretreatment value at dose of 10 mg/kg in SHR. Format: functional. The gist of the method: as §1
Assay [5] deals with Rattus norvegicus. The assay can be described thus: Maximal change in heart rate (HR) measured as % change from pretreatment value at dose of 5 mg/kg in SHR. The format is functional. Put shortly:
as §1

For the next assay, the species on record is Cavia porcellus. The assay can be described thus: Beta-2-adrenoceptor ISA (intrinsic sympathomimetic activity)was measured as relaxant effect against a PGF2-alpha contracted guinea pig trachea at 1x10E-5 M. The format is functional.
The target in assay [6] is Beta-2 adrenergic receptor (Cavia porcellus, UniProt Q8K4Z4). The assay can be described thus: The compound was evaluated for the antagonistic activity against beta-2 adrenergic receptor. The format is functional. As to conditions: read-out: pA2 (converted). Put shortly: (§2)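 Isolated tissue suited to each receptor test, held in 10-mL organ baths of Krebs-Henseleit solution at 37 °C and gassed with 95% O2/5% CO2. Antagonism was judged by how several concentrations of test agent altered a cumulative concentration-response curve to a receptor-specific agonist.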

Assay [7] deals with Rattus norvegicus. The assay can be described thus: Maximal change in heart rate (HR) measured as pretreatment value at dose of 25 mg/kg in SHR. Format: functional. Put shortly:
as §1

Assay [8] relates to Rattus norvegicus. The assay can be described thus: Maximal change in heart rate (HR) measured as % change from pretreatment value at dose of 25 mg/kg in SHR. Format: functional. The gist of the method:
as §1

The subject of assay [9] is Rattus norvegicus. The assay can be described thus: Maximal change in mean arterial blood pressure (MABP) measured as pretreatment value at dose of 5 mg/kg in SHR. The format is functional. Put shortly: as §1
For assay [10], the system named is Rattus norvegicus. The assay can be described thus: Maximal change in mean arterial blood pressure (MABP) measured as % change from pretreatment value at dose of 25 mg/kg. The format is functional. The gist of the method:
as §1

Assay [11] relates to Rattus norvegicus. The assay can be described thus: Maximal change in mean arterial blood pressure (MABP) measured as pretreatment value at dose of 25 mg/kg in SHR. Format: functional. The gist of the method: as §1
Assay [12] has as its target Beta-1 adrenergic receptor (Cavia porcellus) (UniProt B0FL73). The assay can be described thus: Beta-1 adrenergic receptor ISA (intrinsic sympathomimetic activity)using the guinea pig right atria was measured as % increase of positive chronotropic effect (basal spontaneous beating rate) at 1x10E-7 M.
Assay [13] concerns the target Beta-1 adrenergic receptor (Cavia porcellus, UniProt B0FL73). The assay can be described thus: The compound was evaluated for the antagonistic activity against beta-1 adrenergic receptor. The conditions noted are these: read-out: pA2 (converted). The format is functional. Put shortly:
as §2

Assay [14] deals with Rattus norvegicus. The assay can be described thus: Maximal change in mean arterial blood pressure (MABP) measured as % change from pretreatment value at dose of 10 mg/kg in SHR. Format: functional. The gist of the method: as §1
The subject of assay [15] is Rattus norvegicus. The assay can be described thus: TMaximal change in heart rate (HR) measured as pretreatment value at dose of 5 mg/kg in SHR. Format: functional. The gist of the method:
as §1

In assay [16] the target is T1, Adrenergic receptor alpha-2 (Rattus norvegicus, UniProt P22086+P19328+P22909).
T1 sequence (P22086 whole entry): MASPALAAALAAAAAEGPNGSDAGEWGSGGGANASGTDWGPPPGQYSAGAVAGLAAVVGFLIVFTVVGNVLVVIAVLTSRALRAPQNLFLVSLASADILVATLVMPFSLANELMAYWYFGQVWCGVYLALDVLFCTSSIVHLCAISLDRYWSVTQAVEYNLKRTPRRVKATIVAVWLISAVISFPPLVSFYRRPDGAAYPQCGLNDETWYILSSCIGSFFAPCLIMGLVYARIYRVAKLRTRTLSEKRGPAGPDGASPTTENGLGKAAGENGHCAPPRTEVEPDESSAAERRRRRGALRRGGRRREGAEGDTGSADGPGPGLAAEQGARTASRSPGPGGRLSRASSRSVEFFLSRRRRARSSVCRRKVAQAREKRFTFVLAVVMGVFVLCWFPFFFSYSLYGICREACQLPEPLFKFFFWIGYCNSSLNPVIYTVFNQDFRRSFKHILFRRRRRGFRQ
T1 sequence (P19328 whole entry): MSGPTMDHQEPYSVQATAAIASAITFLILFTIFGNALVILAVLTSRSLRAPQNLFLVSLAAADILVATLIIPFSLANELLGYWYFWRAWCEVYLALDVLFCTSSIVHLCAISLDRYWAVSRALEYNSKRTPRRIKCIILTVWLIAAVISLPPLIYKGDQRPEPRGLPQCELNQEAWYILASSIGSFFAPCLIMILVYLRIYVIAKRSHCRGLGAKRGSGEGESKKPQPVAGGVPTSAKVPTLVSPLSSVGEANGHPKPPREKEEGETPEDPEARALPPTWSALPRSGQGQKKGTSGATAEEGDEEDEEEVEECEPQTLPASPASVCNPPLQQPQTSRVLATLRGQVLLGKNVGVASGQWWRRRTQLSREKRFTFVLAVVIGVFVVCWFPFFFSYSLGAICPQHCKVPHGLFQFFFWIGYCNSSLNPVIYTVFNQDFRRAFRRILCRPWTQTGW
T1 sequence (P22909 whole entry): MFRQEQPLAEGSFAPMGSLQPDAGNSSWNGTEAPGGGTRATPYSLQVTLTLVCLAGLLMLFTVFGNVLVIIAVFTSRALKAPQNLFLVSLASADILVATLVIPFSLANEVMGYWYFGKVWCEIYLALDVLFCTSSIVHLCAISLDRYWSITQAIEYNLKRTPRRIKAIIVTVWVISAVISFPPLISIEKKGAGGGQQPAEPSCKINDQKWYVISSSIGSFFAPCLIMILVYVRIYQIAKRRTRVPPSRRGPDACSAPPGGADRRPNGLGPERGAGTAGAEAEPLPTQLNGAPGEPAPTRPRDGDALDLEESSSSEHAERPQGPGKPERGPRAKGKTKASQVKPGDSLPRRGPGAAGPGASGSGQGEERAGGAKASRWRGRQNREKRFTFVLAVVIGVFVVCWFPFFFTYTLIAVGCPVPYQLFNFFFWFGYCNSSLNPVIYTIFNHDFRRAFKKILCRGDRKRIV
The assay can be described thus: The compound was evaluated for the antagonistic activity against alpha-2 adrenergic receptor. Format: functional.

Beta-1 adrenergic receptor (Cavia porcellus), sequence (B0FL73 1-467): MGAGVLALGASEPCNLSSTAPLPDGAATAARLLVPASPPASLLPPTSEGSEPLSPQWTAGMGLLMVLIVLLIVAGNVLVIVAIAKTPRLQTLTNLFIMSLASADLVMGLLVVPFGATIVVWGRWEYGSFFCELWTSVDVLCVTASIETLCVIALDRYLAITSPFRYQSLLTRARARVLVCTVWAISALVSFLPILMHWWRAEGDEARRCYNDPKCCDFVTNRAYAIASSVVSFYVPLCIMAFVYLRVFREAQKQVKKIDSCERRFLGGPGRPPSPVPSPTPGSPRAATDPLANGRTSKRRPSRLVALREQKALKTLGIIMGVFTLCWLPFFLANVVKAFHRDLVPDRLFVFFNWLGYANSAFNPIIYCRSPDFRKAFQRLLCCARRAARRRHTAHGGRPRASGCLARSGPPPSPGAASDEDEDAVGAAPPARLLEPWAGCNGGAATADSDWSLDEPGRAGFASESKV
Beta-1 adrenergic receptor, sequence (B0FL73 whole entry): as the sequence (B0FL73 1-467) above
Beta-2 adrenergic receptor, sequence (Q8K4Z4 whole entry): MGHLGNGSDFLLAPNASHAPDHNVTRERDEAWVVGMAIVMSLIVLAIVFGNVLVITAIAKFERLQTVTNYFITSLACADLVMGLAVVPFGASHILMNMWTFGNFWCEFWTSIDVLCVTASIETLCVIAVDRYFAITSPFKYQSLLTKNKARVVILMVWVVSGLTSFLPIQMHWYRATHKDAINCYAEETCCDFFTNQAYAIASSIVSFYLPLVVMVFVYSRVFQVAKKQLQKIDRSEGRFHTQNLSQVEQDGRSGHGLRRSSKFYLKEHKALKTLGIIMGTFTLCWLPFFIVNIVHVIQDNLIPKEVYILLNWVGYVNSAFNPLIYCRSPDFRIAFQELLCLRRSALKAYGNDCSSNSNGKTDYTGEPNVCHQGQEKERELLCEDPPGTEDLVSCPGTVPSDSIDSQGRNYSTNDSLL

Broadly, the pA2 is the negative logarithm of the molar antagonist concentration that doubles the agonist concentration needed for the same response. The low end stands for a weaker antagonist, the high end for a more potent antagonist. As to `CC(CCc1ccccc1)NCC(O)c1ccc(O)c(C(N)=O)c1` (configuration not stated) [LABETALOL], the HR is listed as 457 beats min-1 in the assay on Rattus norvegicus [1], 437 beats min-1 in the assay with Rattus norvegicus [7] and 424 beats min-1 in the assay on Rattus norvegicus [15]. The Change is -14% in the assay with Rattus norvegicus [2]; -23% in the assay with Rattus norvegicus [3]; -15% in the assay with Rattus norvegicus [5]; 62% in the assay filed under Cavia porcellus; -27% in the assay on Rattus norvegicus [8]; -31% with Rattus norvegicus [10]. In addition, the figures for the Change (in [12]; with Rattus norvegicus [14]) were 0% and -25%, respectively. Further, the MABP in the assay with Rattus norvegicus [4] is reported as 158 mmHg; in the assay with Rattus norvegicus [9], 161 mmHg; in the assay with Rattus norvegicus [11], 163 mmHg. Moreover, the Kb in assay [6] is 39.8 nM; in assay [13] it was 31.6 nM. Moreover, in assay [16], the pA2 is less than 5.
